Source: ChEMBL document CHEMBL4304792, “Cinnamonitrile Adjuvants Restore Susceptibility to β-Lactams against Methicillin-Resistant Staphylococcus aureus” (ACS Med Chem Lett, 2019)
The source made the active and inactive calls. The rule behind the calls is not given here.

Tests used:
HeLa = test: Cytotoxicity against human HeLa cells by XTT assay; type: cell-based
In short: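 HeLa human cervical cancer cells were exposed to the compounds. Viability was read by XTT colorimetric assay, and IC50 was reported in μM and mg·L–1.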

Staphylococcus aureus [1] = test: Potentiation of oxacillin induced antibacterial activity against Staphylococcus aureus Mu50 NRS1 assessed as oxacillin MIC at 20 uM measured after 16 to 20 hrs in presence of 2% NaCl by microdilution broth method (reference value: 256 mg/L); type: functional
Staphylococcus aureus [2] = test: Potentiation of oxacillin induced antibacterial activity against Staphylococcus aureus Mu50 NRS1 assessed as oxacillin MIC at 16 uM measured after 16 to 20 hrs in presence of 2% NaCl by microdilution broth method (reference value: 256 mg/L); type: functional
Staphylococcus aureus [3] = test: Potentiation of oxacillin induced antibacterial activity against Staphylococcus aureus Mu50 NRS1 assessed as oxacillin MIC at 8 uM measured after 16 to 20 hrs in presence of 2% NaCl by microdilution broth method (reference value: 256 mg/L); type: functional
Staphylococcus aureus [4] = test: Potentiation of oxacillin induced antibacterial activity against Staphylococcus aureus NRS70 assessed as oxacillin MIC at 16 uM measured after 16 to 20 hrs in presence of 2% NaCl by microdilution broth method (reference value: 64 mg/L); type: functional
Staphylococcus aureus [5] = test: Potentiation of oxacillin induced antibacterial activity against Staphylococcus aureus NRS119 assessed as oxacillin MIC at 20 uM measured after 16 to 20 hrs in presence of 2% NaCl by microdilution broth method (reference value: 256 mg/L); type: functional
Staphylococcus aureus [6] = test: Potentiation of oxacillin induced antibacterial activity against Staphylococcus aureus MW2 NRS123 assessed as oxacillin MIC at 20 uM measured after 16 to 20 hrs in presence of 2% NaCl by microdilution broth method (reference value: 16 mg/L); type: functional
Staphylococcus aureus [7] = test: Potentiation of oxacillin induced antibacterial activity against Staphylococcus aureus MW2 NRS123 assessed as oxacillin MIC at 16 uM measured after 16 to 20 hrs in presence of 2% NaCl by microdilution broth method (reference value: 16 mg/L); type: functional
Staphylococcus aureus [8] = test: Potentiation of oxacillin induced antibacterial activity against Staphylococcus aureus USA100-NRS382 assessed as oxacillin MIC at 16 uM measured after 16 to 20 hrs in presence of 2% NaCl by microdilution broth method (reference value: 64 mg/L); type: functional
Staphylococcus aureus [9] = test: Potentiation of oxacillin induced antibacterial activity against Staphylococcus aureus USA100-NRS382 assessed as oxacillin MIC at 8 uM measured after 16 to 20 hrs in presence of 2% NaCl by microdilution broth method (reference value: 64 mg/L); type: functional
Staphylococcus aureus [10] = test: Potentiation of oxacillin induced antibacterial activity against Staphylococcus aureus USA200-NRS383 assessed as oxacillin MIC at 20 uM measured after 16 to 20 hrs in presence of 2% NaCl by microdilution broth method (reference value: 128 mg/L); type: functional
Staphylococcus aureus [11] = test: Potentiation of oxacillin induced antibacterial activity against Staphylococcus aureus USA200-NRS383 assessed as oxacillin MIC at 16 uM measured after 16 to 20 hrs in presence of 2% NaCl by microdilution broth method (reference value: 128 mg/L); type: functional
Staphylococcus aureus [12] = test: Potentiation of oxacillin induced antibacterial activity against Staphylococcus aureus USA200-NRS383 assessed as oxacillin MIC at 8 uM measured after 16 to 20 hrs in presence of 2% NaCl by microdilution broth method (reference value: 128 mg/L); type: functional
Staphylococcus aureus [13] = test: Potentiation of oxacillin induced antibacterial activity against Staphylococcus aureus NRS384 assessed as oxacillin MIC at 20 uM measured after 16 to 20 hrs in presence of 2% NaCl by microdilution broth method (reference value: 32 mg/L); type: functional
Staphylococcus aureus [14] = test: Potentiation of oxacillin induced antibacterial activity against Staphylococcus aureus NRS384 assessed as oxacillin MIC at 16 uM measured after 16 to 20 hrs in presence of 2% NaCl by microdilution broth method (reference value: 32 mg/L); type: functional
Staphylococcus aureus [15] = test: Potentiation of oxacillin induced antibacterial activity against Staphylococcus aureus NRS384 assessed as oxacillin MIC at 8 uM measured after 16 to 20 hrs in presence of 2% NaCl by microdilution broth method (reference value: 32 mg/L); type: functional
Staphylococcus aureus [16] = test: Potentiation of oxacillin induced antibacterial activity against Staphylococcus aureus MRSA252 assessed as oxacillin MIC at 20 uM measured after 16 to 20 hrs in presence of 2% NaCl by microdilution broth method (reference value: 256 mg/L); type: functional
Staphylococcus aureus [17] = test: Potentiation of oxacillin induced antibacterial activity against Staphylococcus aureus MRSA252 assessed as oxacillin MIC at 16 uM measured after 16 to 20 hrs in presence of 2% NaCl by microdilution broth method (reference value: 256 mg/L); type: functional
Staphylococcus aureus [18] = test: Potentiation of oxacillin induced antibacterial activity against Staphylococcus aureus MRSA252 assessed as oxacillin MIC at 8 uM measured after 16 to 20 hrs in presence of 2% NaCl by microdilution broth method (reference value: 256 mg/L); type: functional
Staphylococcus aureus [19] = test: Antibacterial activity against Staphylococcus aureus Mu50 NRS1 measured after 16 to 20 hrs in presence of 2% NaCl by microdilution broth method; type: functional
Staphylococcus aureus [20] = test: Antibacterial activity against Staphylococcus aureus NRS119 measured after 16 to 20 hrs in presence of 2% NaCl by microdilution broth method; type: functional
Staphylococcus aureus [21] = test: Antibacterial activity against Staphylococcus aureus USA100-NRS382 measured after 16 to 20 hrs in presence of 2% NaCl by microdilution broth method; type: functional
Staphylococcus aureus [22] = test: Antibacterial activity against Staphylococcus aureus NRS384 measured after 16 to 20 hrs in presence of 2% NaCl by microdilution broth method; type: functional
Staphylococcus aureus [23] = test: Potentiation of oxacillin induced antibacterial activity against methicillin susceptible Staphylococcus aureus ATCC29213 assessed as reduction in oxacillin MIC at 20 uM measured after 16 to 20 hrs in presence of 2% NaCl by microdilution broth method; type: functional
In short: (§1)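 Oxacillin MIC was measured against methicillin-susceptible strains with the adjuvant fixed at 20 μM. Potentiation was expressed as fold reduction of the oxacillin MIC relative to oxacillin alone.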

Staphylococcus aureus [24] = test: Potentiation of oxacillin induced antibacterial activity against methicillin susceptible Staphylococcus aureus NRS72 assessed as reduction in oxacillin MIC at 20 uM measured after 16 to 20 hrs in presence of 2% NaCl by microdilution broth method; type: functional; in short: as §1
Staphylococcus aureus [25] = test: Potentiation of oxacillin induced antibacterial activity against methicillin susceptible Staphylococcus aureus NRS77 assessed as reduction in oxacillin MIC at 20 uM measured after 16 to 20 hrs in presence of 2% NaCl by microdilution broth method; type: functional; in short: as §1
Staphylococcus aureus [26] = test: Potentiation of oxacillin induced antibacterial activity against Staphylococcus aureus NRS70 assessed as oxacillin MIC at 20 uM measured after 16 to 20 hrs in presence of 2% NaCl by microdilution broth method (reference value: 64 mg/L); type: functional

MIC (Staphylococcus aureus [1])	MIC (Staphylococcus aureus [2])	MIC (Staphylococcus aureus [3])	MIC (Staphylococcus aureus [4])	MIC (Staphylococcus aureus [5])	MIC (Staphylococcus aureus [6])	MIC (Staphylococcus aureus [7])	MIC (Staphylococcus aureus [8])	MIC (Staphylococcus aureus [9])	MIC (Staphylococcus aureus [12])	MIC (Staphylococcus aureus [13])	MIC (Staphylococcus aureus [14])	MIC (Staphylococcus aureus [15])	MIC (Staphylococcus aureus [16])	MIC (Staphylococcus aureus [17])	MIC (Staphylococcus aureus [18])	MIC (Staphylococcus aureus [19])	MIC (Staphylococcus aureus [20])	MIC (Staphylococcus aureus [21])	SMILES	IC50 (HeLa)	other results
2 µg/mL	16 µg/mL	128 µg/mL	2 µg/mL	0.12 µg/mL	2 µg/mL	0.5 µg/mL	2 µg/mL	4 µg/mL	≥ 128 µg/mL	4 µg/mL	8 µg/mL	8 µg/mL	128 µg/mL	128 µg/mL	256 µg/mL	16 µg/mL	16 µg/mL	32 µg/mL	CS(=O)(=O)/C(C#N)=C/c1cc(-c2ccc(Cl)c(Cl)c2)ccc1F	130 µM	MIC (Staphylococcus aureus [10]): ≥ 128 µg/mL; MIC (Staphylococcus aureus [11]): ≥ 128 µg/mL; MIC (Staphylococcus aureus [22]): 16 µg/mL; fold change (FC) (Staphylococcus aureus [23]): 2 - 10; fold change (FC) (Staphylococcus aureus [24]): 2 - 10; fold change (FC) (Staphylococcus aureus [25]): 2 - 10; MIC (Staphylococcus aureus [26]): 0.12 µg/mL
≤ 0.03 µg/mL	0.03 µg/mL	128 µg/mL	0.03 µg/mL	0.12 µg/mL	0.25 µg/mL	0.12 µg/mL	0.25 µg/mL	0.5 µg/mL	≥ 128 µg/mL	0.06 µg/mL	0.12 µg/mL	0.5 µg/mL	2 µg/mL	128 µg/mL	256 µg/mL	16 µg/mL	16 µg/mL	16 µg/mL	N#C/C(=C\c1cc(Cc2ccc(Cl)c(Cl)c2)ccc1F)S(=O)(=O)c1ccccn1	87 µM	MIC (Staphylococcus aureus [10]): ≥ 128 µg/mL; MIC (Staphylococcus aureus [11]): ≥ 128 µg/mL; MIC (Staphylococcus aureus [22]): 16 µg/mL; fold change (FC) (Staphylococcus aureus [23]): 2 - 10; fold change (FC) (Staphylococcus aureus [24]): 2 - 10; fold change (FC) (Staphylococcus aureus [25]): 2 - 10; MIC (Staphylococcus aureus [26]): ≤ 0.03 µg/mL
≤ 0.03 µg/mL	4 µg/mL	16 µg/mL	0.5 µg/mL	Active	≤ 0.03 µg/mL	0.5 µg/mL	1 µg/mL	1 µg/mL	≥ 128 µg/mL	≤ 0.03 µg/mL	0.5 µg/mL	32 µg/mL	64 µg/mL	256 µg/mL	256 µg/mL	16 µg/mL	16 µg/mL	16 µg/mL	CS(=O)(=O)/C(C#N)=C/c1c(F)ccc(Cc2ccc(Cl)c(Cl)c2)c1F	92 µM	MIC (Staphylococcus aureus [10]): ≥ 128 µg/mL; MIC (Staphylococcus aureus [11]): ≥ 128 µg/mL; MIC (Staphylococcus aureus [22]): 16 µg/mL; fold change (FC) (Staphylococcus aureus [23]): 2 - 10; fold change (FC) (Staphylococcus aureus [24]): 2 - 10; fold change (FC) (Staphylococcus aureus [25]): 2 - 10; MIC (Staphylococcus aureus [26]): Active; MIC (Staphylococcus aureus [26]; record 2): ≤ 0.03 µg/mL
1 µg/mL	4 µg/mL	8 µg/mL	0.5 µg/mL	≤ 0.03 µg/mL	≤ 0.03 µg/mL	0.5 µg/mL	1 µg/mL	1 µg/mL	≥ 128 µg/mL	0.06 µg/mL	0.25 µg/mL	2 µg/mL	128 µg/mL	256 µg/mL	256 µg/mL	≥ 64 µg/mL	16 µg/mL	≥ 64 µg/mL	CS(=O)(=O)/C(C#N)=C/c1cc(Cc2ccc(Cl)c(Cl)c2)ccc1F	125 µM	MIC (Staphylococcus aureus [10]): ≥ 128 µg/mL; MIC (Staphylococcus aureus [11]): ≥ 128 µg/mL; MIC (Staphylococcus aureus [22]): 32 µg/mL; fold change (FC) (Staphylococcus aureus [23]): 2 - 10; fold change (FC) (Staphylococcus aureus [24]): 2 - 10; fold change (FC) (Staphylococcus aureus [25]): 2 - 10; MIC (Staphylococcus aureus [26]): ≤ 0.03 µg/mL

SMILES	MIC (Staphylococcus aureus [1])	MIC (Staphylococcus aureus [2])	MIC (Staphylococcus aureus [3])	MIC (Staphylococcus aureus [4])	MIC (Staphylococcus aureus [5])	MIC (Staphylococcus aureus [6])	MIC (Staphylococcus aureus [7])	MIC (Staphylococcus aureus [8])	MIC (Staphylococcus aureus [9])	MIC (Staphylococcus aureus [12])	MIC (Staphylococcus aureus [13])	MIC (Staphylococcus aureus [14])	MIC (Staphylococcus aureus [15])	MIC (Staphylococcus aureus [16])	MIC (Staphylococcus aureus [17])	MIC (Staphylococcus aureus [18])	MIC (Staphylococcus aureus [19])	MIC (Staphylococcus aureus [20])	MIC (Staphylococcus aureus [21])	IC50 (HeLa)	other results
CS(=O)(=O)/C(C#N)=C/c1cc(Cc2ccc(Cl)c(Cl)c2)ccc1OC(F)(F)F	≤ 0.03 µg/mL	0.12 µg/mL	8 µg/mL	≤ 0.03 µg/mL	Active	≤ 0.03 µg/mL	0.12 µg/mL	0.06 µg/mL	0.5 µg/mL	≥ 128 µg/mL	≤ 0.03 µg/mL	0.03 µg/mL	0.25 µg/mL	Active	≤ 0.03 µg/mL	2 µg/mL	32 µg/mL	8 µg/mL	≥ 64 µg/mL	73 µM	MIC (Staphylococcus aureus [22]): 16 µg/mL; fold change (FC) (Staphylococcus aureus [23]): 2 - 10; fold change (FC) (Staphylococcus aureus [24]): 2 - 10; fold change (FC) (Staphylococcus aureus [25]): 2 - 10; MIC (Staphylococcus aureus [26]): Active; MIC (Staphylococcus aureus [26]; record 2): ≤ 0.03 µg/mL
